# Measured values published in ChEMBL document CHEMBL1125596, “3-Alkyl-4-aminobutyric acids: the first class of anticonvulsant agents that activates L-glutamic acid decarboxylase” (1991).
# What was measured:
# [1] = Tested for activation of Glutamate decarboxylase; the ratio of Vmax in the presence of activators to the Vmax in the absence of activators at a concentration of 2.5 mM.
# Outline: (§1)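 Purified GAD (57 µg; sp act. 7.8 nmol/min·mg), 50 mM potassium phosphate pH 7.2, 37 °C, 60 min. Substrate L-glutamate 0.5–0.10 mM spiked with [1-14C]-L-glutamate. Activator at 2.5–0.05 mM. Reaction quenched with 6 M H2SO4; released 14CO2 trapped in KOH center well and counted. Vmax taken from 1/dpm vs 1/[glutamate] plots. Activation is Vmax(+activator)/Vmax(none) ×100%.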
# [2] = Compound was tested for anticonvulsant activity in Mice by iv administration at the dose of 100 mg/kg.; type: functional, Mus musculus
# Outline: (§2)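 Male CF-1 mice (20-28 g), compound given iv. 120 min later, low-intensity corneal electroshock (17 mA base-to-peak sinusoidal, 0.2 s). Protection was scored as prevention of hindlimb tonic extensor seizure and reported as number protected/number tested.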
# [3] = Tested for activation of Glutamate decarboxylase; the ratio of Vmax in the presence of activators to the Vmax in the absence of activators at a concentration of 250 uM.; outline: as §1
# [4] = Tested for activation of Glutamate decarboxylase; the ratio of Vmax in the presence of activators to the Vmax in the absence of activators at a concentration of 1.0 mM.; outline: as §1
# [5] = Compound was tested for anticonvulsant activity in Mice by iv administration at the dose of 14.4 mg/kg; 9/10; type: functional, Mus musculus; outline: as §2
# [6] = Compound was tested for anticonvulsant activity in Mice by iv administration at the dose of 100 mg/kg; 0/10; type: functional, Mus musculus; outline: as §2
# [7] = Compound was tested for anticonvulsant activity in Mice by iv administration at the dose of 100 mg/kg; 4/10; type: functional, Mus musculus; outline: as §2
# [8] = Compound was tested for activation of Glutamate decarboxylase which is the ratio of Vmax in the presence of activators to the Vmax in the absence of activators at a concentration of 100 uM.; outline: as §1
# [9] = Compound was tested for activation of Glutamate decarboxylase which is the ratio of Vmax in the presence of activators to the Vmax in the absence of activators at a concentration of 500 uM.; outline: as §1
# [10] = Compound was tested for anticonvulsant activity in Mice by iv administration at the dose of 100 mg/kg; type: functional, Mus musculus; outline: as §2
# [11] = Compound was tested for anticonvulsant activity in Mice by iv administration at the dose of 100 mg/kg; 2/10; type: functional, Mus musculus; outline: as §2
# [12] = Compound was tested for anticonvulsant activity in Mice by iv administration at the dose of 100 mg/kg; 3/5; type: functional, Mus musculus; outline: as §2
# [13] = Compound was tested for anticonvulsant activity in Mice by iv administration at the dose of 100 mg/kg; 6/10; type: functional, Mus musculus; outline: as §2
# [14] = Compound was tested for anticonvulsant activity in Mice by iv administration at the dose of 30 mg/kg; 2/10; type: functional, Mus musculus; outline: as §2
# [15] = Compound was tested for anticonvulsant activity in Mice by iv administration at the dose of 100 mg/kg; 5/10; type: functional, Mus musculus; outline: as §2
# [16] = Compound was tested for activation of Glutamate decarboxylase which is the ratio of Vmax in the presence of activators to the Vmax in the absence of activators at a concentration of 50 uM.; outline: as §1
SMILES,Activity [1],Activity [3],Activity [4],other results
CC(C)(CN)CC(=O)O,174,109,125,No. of animals protected [2]: 8
CCCCCNCC(N)=O,230,126,170,–
CC(C)CC(CN)CC(=O)O (stereo not drawn),–,109,–,No. of animals protected [5]: 9
CC(C)CCC(CN)CC(=O)O (stereo not drawn),142,109,118,No. of animals protected [6]: 0
NCC1(CC(=O)O)CCCCC1,178,105,145,–
NCC(CC(=O)O)C1CCCCC1 (stereo not drawn),125,100,100,–
CCC(CN)CC(=O)O (stereo not drawn),172,108,128,No. of animals protected [2]: 5
CC(C)(C)CC(CN)CC(=O)O (stereo not drawn),279,130,181,No. of animals protected [7]: 4
C[C@@H](CN)CC(=O)O,327,–,202,Activity [8]: 128; Activity [9]: 185; No. of animals protected [10]: 5
CCCCC(CN)CC(=O)O (stereo not drawn),178,105,117,No. of animals protected [11]: 2
CCCC(CN)CC(=O)O (stereo not drawn),156,105,112,No. of animals protected [12]: 3
CC(C)C(CN)CC(=O)O (stereo not drawn),140,104,108,No. of animals protected [13]: 6
CCC(C)C(CN)CC(=O)O (stereo not drawn),169,105,119,No. of animals protected [14]: 2
C[C@H](CN)CC(=O)O,170,103,118,No. of animals protected [2]: 5
CCCC(CCC)C(=O)O,207,–,138,Activity [8]: 115; Activity [9]: 124
CC(C)(C)C(CN)CC(=O)O (stereo not drawn),295,–,174,Activity [8]: 117; Activity [9]: 147; No. of animals protected [15]: 5
CC(CN)CC(=O)O (stereo not drawn),239,128,168,No. of animals protected [2]: 3; Activity [16]: 107; Activity [8]: 118; Activity [9]: 142
